Reference: the RNAGym collection of RNA variant scans (doi:10.1126/science.aae0568)
Fewer inactive variants are shown than the library holds.

B1: tRNA (parent)
chain: GUUCCGUUGGCGUAAUGGUAACGCGUCUCCCUCCUAAGGAGAAGACUGCGGGUUCGAGUCCCGUACGGAACG

Variants of: B1
Assay: yeast fitness relative to wild type (ratio to wild type); higher = fitter; tRNA-Arg(CCU), competitive growth, 37 C, YPD
How it was run: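 Variants of the tRNA-Arg(CCU) gene, chemically synthesised with a 3% per-site mutation rate at 69 sites, were placed at the native genomic locus in Saccharomyces cerevisiae. The pooled strains were competed in YPD at 37°C for 24 hours in six parallel replicates. Gene amplicons from the start population and from each end population were read by 100-nucleotide paired-end sequencing. Darwinian fitness relative to wild type came from changes in genotype frequencies; genotypes needed ≥ 100 starting reads, and estimates < 0.5 were set to 0.5.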

Going from U2C G56A to U2C U13C C27A G58C G63C, the yeast fitness falls from 1.02 to at most 0.5.

Compared with U2G C11G C30G, U2C G50C G51A C55U is lower in yeast fitness: 0.614 for the first, 0.582 for the second.

Going from U2C U3C C34U A65G to U2G A40C G68C, the yeast fitness rises from at most 0.5 to 0.54.

Compared with U2G A14C C27U U35A A57G C66U, U2G A42U A70U is higher in yeast fitness: at most 0.5 for the first, 0.539 for the second.

Compared with U2G C11A C24A U26A G44C A70G, U2G C4A A43U is higher in yeast fitness: at most 0.5 for the first, 0.717 for the second.

First: U2G C22U C24G
Second: U2G C4G C31A A37C
The yeast fitness of the first is higher: 0.596 for the first, at most 0.5 for the second.

Going from U2C G58A to U2C G51A C62G C66U, the yeast fitness falls from 0.893 to at most 0.5.

U2G C4A U16C C61G G68C and U2G A37C C49U A70C cannot be ordered by yeast fitness: at most 0.5 for the first, at most 0.5 for the second.

First: U2G A20G
Second: U2G C5A A43U
The yeast fitness of the first is higher: 0.901 for the first, 0.68 for the second.

First: U2G C31U G48C
Second: U2G C22U C62U
The yeast fitness of the first is lower: 0.6 for the first, 0.616 for the second.

First: U2C G63C G68C
Second: U2G C24G C49A
The yeast fitness of the first is higher: 0.572 for the first, at most 0.5 for the second.

Compared with U2G C30A C46G, U2G A45U C60U is lower in yeast fitness: 0.666 for the first, 0.549 for the second.

Compared with U2G C4U G6C C22G G25C U32A G52A U59C C61A C62U, U2G C5A C55G is higher in yeast fitness: at most 0.5 for the first, 0.561 for the second.

Compared with U2C U19C A37G C49A A69C, U2C U32C is higher in yeast fitness: at most 0.5 for the first, 0.973 for the second.

Going from U2G A40U C55U A69U to U2C U26A, the yeast fitness rises from at most 0.5 to 0.918.

First: U2C U35G A40C C62G C66G
Second: U2G C27U C46U G63A
The yeast fitness of the first is lower: at most 0.5 for the first, 0.811 for the second.

U2G C11G A20U C22U C34U C49A G52A and U2C U16G C66A cannot be ordered by yeast fitness: at most 0.5 for the first, at most 0.5 for the second.

Going from U2C U32C A40C G48A to U2C G51A A69U, the yeast fitness falls from 0.551 to at most 0.5.

U2C U8C C34A A42C C49A and U2G A42U U64G cannot be ordered by yeast fitness: at most 0.5 for the first, at most 0.5 for the second.

U2G A42U U64C and U2C U3C C34U A40U C55U A65G cannot be ordered by yeast fitness: at most 0.5 for the first, at most 0.5 for the second.

U2C U7A C31A C66G and U2C U16G G56C cannot be ordered by yeast fitness: at most 0.5 for the first, at most 0.5 for the second.

First: U2G C11U A45C U53G A69U
Second: U2G C5A U19A C30G A43C
The yeast fitness of the first is higher: 0.544 for the first, at most 0.5 for the second.

First: U2C U19G C60A
Second: U2G A45G A65C
The yeast fitness of the first is higher: 0.528 for the first, at most 0.5 for the second.

First: U2G C4U C55U
Second: U2C U13A C27G C33A G48A G51C
The yeast fitness of the first is higher: 0.679 for the first, at most 0.5 for the second.

First: U2G C31U A37C
Second: U2G C30G G39C
The yeast fitness of the first is higher: 0.56 for the first, 0.551 for the second.

U2G C27U G41A A42U C46G and U2G A45U C66U G67A cannot be ordered by yeast fitness: at most 0.5 for the first, at most 0.5 for the second.

U2C U13C A14G C22G U26A and U2G C11A A14C C34A cannot be ordered by yeast fitness: at most 0.5 for the first, at most 0.5 for the second.

Compared with U2C U28C C34U U64A A65U, U2C U8C G44A U53C A70U is lower in yeast fitness: 0.735 for the first, at most 0.5 for the second.

First: U2C U32C U35A G56A
Second: U2G A42G
The yeast fitness of the first is lower: at most 0.5 for the first, 0.866 for the second.

First: U2G C11G G12A A20U C30G C49G U53G
Second: U2G A43U U47C
The yeast fitness of the first is lower: at most 0.5 for the first, 0.731 for the second.

Compared with U2G C5G A21C A43U G50A G52U A69C, U2C U26C G48A is higher in yeast fitness: at most 0.5 for the first, 0.663 for the second.

U2G C4U G6C C31G and U2G A15C C24U C55U A65G cannot be ordered by yeast fitness: at most 0.5 for the first, at most 0.5 for the second.

First: U2C U19C G50A
Second: U2C U7A G68A
The yeast fitness of the first is higher: 0.593 for the first, at most 0.5 for the second.

Compared with U2C U7A U35A G56A, U2G A42C U47A is higher in yeast fitness: at most 0.5 for the first, 0.573 for the second.

First: U2G A20G C22A A40C C46G G48A C49U
Second: U2C U47C A70U
The yeast fitness of the first is lower: at most 0.5 for the first, 0.808 for the second.

U2G A15G G17A C29G A40U C61U C66U and U2G A21G U47C A69C cannot be ordered by yeast fitness: at most 0.5 for the first, at most 0.5 for the second.

Going from U2G C22U C24G A69U to U2G A37C, the yeast fitness rises from 0.501 to 0.585.

U2C U13A U54C C66U and U2G A20C C33A cannot be ordered by yeast fitness: at most 0.5 for the first, at most 0.5 for the second.

U2G C27G C33U C49U and U2G C4A A37U C62G cannot be ordered by yeast fitness: at most 0.5 for the first, at most 0.5 for the second.

U2G C4G A21C A69C and U2G C24A C33U A40G G51C A57U cannot be ordered by yeast fitness: at most 0.5 for the first, at most 0.5 for the second.

U2G A57C C62A A65C and U2C U13C C22G U26A C31U A42C G50C cannot be ordered by yeast fitness: at most 0.5 for the first, at most 0.5 for the second.

U2G A15C U47G A69C and U2G A14U A20G C33G G67U A69C cannot be ordered by yeast fitness: at most 0.5 for the first, at most 0.5 for the second.

U2C U3C C34U C55A and U2G C22A A36G G52A C66A A69U cannot be ordered by yeast fitness: at most 0.5 for the first, at most 0.5 for the second.

First: U2G C27U A37C G52A G67A
Second: U2G C4U U7G C11G A15C G18A C55U
The yeast fitness of the first is lower: at most 0.5 for the first, 0.75 for the second.

Compared with U2G A21C C22U, U2G A21C C22G is lower in yeast fitness: 0.575 for the first, 0.541 for the second.

First: U2G C11U C55G
Second: U2C U16C C27G
The yeast fitness of the first is lower: at most 0.5 for the first, 0.669 for the second.

Going from U2G A42C U47A G63C to U2G A14C A69C, the yeast fitness falls from 0.55 to at most 0.5.

U2G C27U C55U and U2G C31G A57U cannot be ordered by yeast fitness: at most 0.5 for the first, at most 0.5 for the second.

U2G C27G C66U and U2C U28A G56A cannot be ordered by yeast fitness: at most 0.5 for the first, at most 0.5 for the second.

U2G A40U C49A G58C G63C and U2G A36G A40U A43U cannot be ordered by yeast fitness: at most 0.5 for the first, at most 0.5 for the second.

U2C U32A A65C and U2C U28C C55A cannot be ordered by yeast fitness: at most 0.5 for the first, at most 0.5 for the second.

First: U2G A36U G68C
Second: U2G C31G U35A A45U
The yeast fitness of the first is higher: 0.605 for the first, at most 0.5 for the second.

U2G C4A C22U U28G A42U and U2C U32A C61A A65G cannot be ordered by yeast fitness: at most 0.5 for the first, at most 0.5 for the second.

U2C U19C A37G and U2G A21G U32C U59G C66U A70C cannot be ordered by yeast fitness: at most 0.5 for the first, at most 0.5 for the second.

Compared with U2C G50A, U2G C22U C24G G51C C60U G67A is lower in yeast fitness: 0.878 for the first, at most 0.5 for the second.

First: U2G A20U A43U
Second: U2G C27U A36G
The yeast fitness of the first is higher: 0.594 for the first, 0.552 for the second.

Going from U2C U19A C30U G38C to U2G A14G C62G A70U, the yeast fitness falls from 0.54 to at most 0.5.

U2G A14G C22U C24G A69C and U2G A14G C29G A37U cannot be ordered by yeast fitness: at most 0.5 for the first, at most 0.5 for the second.

First: U2G C24G C29G C31G A69C
Second: U2G A36G
The yeast fitness of the first is lower: at most 0.5 for the first, 0.953 for the second.

Compared with U2C U16A, U2C G50A G51A is lower in yeast fitness: 0.971 for the first, 0.511 for the second.

Compared with U2G C4U A42G, U2G A15G G17A G52C A65G is lower in yeast fitness: 0.755 for the first, 0.558 for the second.

Compared with U2C U8A G17C G38A G56C C61A, U2C U16A A42G is higher in yeast fitness: at most 0.5 for the first, 0.649 for the second.

First: U2G C5A U19A C30G A43C A69C
Second: U2G C4U C60A
The yeast fitness of the first is higher: 0.537 for the first, at most 0.5 for the second.

Compared with U2C U16C A36G C55U, U2C U32A C46U is higher in yeast fitness: at most 0.5 for the first, 0.603 for the second.

Compared with U2G A15C C49U, U2C U19C is higher in yeast fitness: 0.563 for the first, 0.897 for the second.

First: U2C U19G
Second: U2G A21C A45G
The yeast fitness of the first is higher: 0.867 for the first, 0.54 for the second.

U2G A36G A40U A43U C66A and U2G C4U U7G C11G A15C G18A U28C C55U cannot be ordered by yeast fitness: at most 0.5 for the first, at most 0.5 for the second.

U2C U35A U47A C49U C55U C66U and U2G C5A U19A C30G C55U G68C cannot be ordered by yeast fitness: at most 0.5 for the first, at most 0.5 for the second.

First: U2G C4U U13A G41A A45C C49A U54G C55G
Second: U2C U16G A70G
The yeast fitness of the first is lower: at most 0.5 for the first, 1.06 for the second.

First: U2C G58A C62G
Second: U2C U16A G63A
The yeast fitness of the first is lower: 0.597 for the first, 0.705 for the second.

U2C U16C A36G and U2C U35C A69C cannot be ordered by yeast fitness: at most 0.5 for the first, at most 0.5 for the second.

Going from U2G A14C A57U A69U to U2C G50A G68C, the yeast fitness rises from at most 0.5 to 0.556.

First: U2G A40C G41C A42U
Second: U2C G67A A70U
The yeast fitness of the first is lower: at most 0.5 for the first, 0.67 for the second.

Compared with U2G A69C A70G, U2C U64C G68A is higher in yeast fitness: 0.57 for the first, 0.578 for the second.

U2C U28A A70G and U2C U13A G18A A42G cannot be ordered by yeast fitness: at most 0.5 for the first, at most 0.5 for the second.

U2G C31U G48C C62A and U2G C5A C55G A65C cannot be ordered by yeast fitness: at most 0.5 for the first, at most 0.5 for the second.

U2G A15U U47A C62A and U2C U3G G10A A69C cannot be ordered by yeast fitness: at most 0.5 for the first, at most 0.5 for the second.

Going from U2C U35A G56A to U2G A45C C61U, the yeast fitness rises from 0.576 to 0.615.

U2G A40U C46G and U2G C11G G12A A20U C31G G68C cannot be ordered by yeast fitness: at most 0.5 for the first, at most 0.5 for the second.

U2G A36U G67A G68C and U2G A20G C22A A40C C46G G48A C49U G63A cannot be ordered by yeast fitness: at most 0.5 for the first, at most 0.5 for the second.

U2G A45U C49U C61G and U2C U3C U19A C61A cannot be ordered by yeast fitness: at most 0.5 for the first, at most 0.5 for the second.

Compared with U2G A57C, U2C U35A C55A is lower in yeast fitness: 0.533 for the first, at most 0.5 for the second.

U2G C22G C27G C30A U32G C55G and U2G A36G A40U A43U G56C A57U cannot be ordered by yeast fitness: at most 0.5 for the first, at most 0.5 for the second.

Variant U2G C27G G52C has a yeast fitness of at most 0.5.
